Shown is part of a subset that was picked to be rich in hits.
INS-1E rescue: rescue of cytokine-induced death in INS-1E beta cells. AID 488910. INS-1E cytokine-induced death, ATP luminescence, 48 h; normalised: neutral wells 0, positive control 100. protection from cytokine-induced ATP loss, % at 10 µM. actives 0.1% (n = 20,000);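 active = mean replicate protection from cytokine-induced ATP loss at least 50% and at least 75% of replicates each reaching 50%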
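assay system = INS-1E rat insulinoma cells | amount = 8000 cells per well | medium = phenol-red-free RPMI with 5% fetal bovine serum | doses = one compound concentration, pin transfer | timing = 48 h cytokine plus compound treatment, 10 min reagent incubation | also added = IL-1β, TNF-α and IFN-γ cytokine mix | signal = CellTiter-Glo luminescence measuring cellular ATP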
T cruzi HTS: intracellular Trypanosoma cruzi inhibition | intracellular Trypanosoma cruzi in host cells, plate reader | activity score (inhibition), % at 5.01 µM | actives 4.9% (n = 22,000); in the data active = activity score above about 55%;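 also: parasites and compound incubated about four days before reading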
A1 apoptosis 2: blocks A1, raising caspase activity. 24,000 tested, under 10 active. AID 2465. caspase activation, % (concentration not given with the values). MEF A1-2A-BIM cells, caspase-Glo luminescence, 3 h; percent of clofoctol response, DMSO zero; in the data active = caspase activation above about 5.9%
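Evaluation: Caspase-3/7 activity from luminescence increase | Assay system: A1-2A-BIM mouse embryonic fibroblasts | Quantity: 2500 MEF cells/well | Medium: RPMI-1640 plus 10% FBS | Detection: Caspase-Glo 3/7 luminescence, 1 h at room temperature | Dosing: 50 nL compound per well, pinned | Timing: Cells settled overnight, compound exposure 3 h at 37 °C, 5% CO2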
Hits are given with their value; 0 = inactive; - = no result given.

SMILES | INS-1E rescue | T cruzi HTS | A1 apoptosis 2
C[C@H]1CN([C@@H](C)CO)C(=O)c2cc(NC(=O)Nc3cccc4ccccc34)ccc2O[C@H]1CN(C)Cc1ccc2c(c1)OCO2 | 0 | 61 | 0
C[C@H]1CN([C@@H](C)CO)C(=O)c2cccc(N(C)C)c2O[C@H]1CN(C)Cc1ccc(C(=O)Nc2ccccc2N)cc1 | 0 | 59 | 0
Cc1ccc(S(=O)(=O)N(C)C[C@@H]2Oc3ncc(C#Cc4ccc(F)cc4)cc3C(=O)N([C@H](C)CO)C[C@@H]2C)cc1 | - | 58.9 | -
Cc1ccc(S(=O)(=O)Nc2cccc3c2O[C@H](CN(C)Cc2ccc(Oc4ccccc4)cc2)[C@@H](C)CN([C@@H](C)CO)C3=O)cc1 | 0 | 0 | -
C[C@@H]1CCCCO[C@H](CN(C)C(=O)C2CCCCC2)[C@@H](C)CN([C@@H](C)CO)C(=O)c2cc(NC(=O)Nc3ccc(F)cc3)ccc2O1 | - | - | 0
Cc1ccc(S(=O)(=O)N(C)C[C@@H]2Oc3c(NS(=O)(=O)c4ccc(Cl)cc4)cccc3C(=O)N([C@H](C)CO)C[C@H]2C)cc1 | 0 | 0 | 0
COc1ccc(CN(C)C[C@H]2Oc3ccc(NC(=O)Cc4cn(C)c5ccccc45)cc3CC(=O)N([C@@H](C)CO)C[C@H]2C)cc1 | 0 | 0 | 0
O=C(CCCCCCC(=O)N/N=C/c1ccc(-n2ccnc2)cc1)NO | - | - | 0
C[C@@H]1CN([C@H](C)CO)C(=O)c2cccc(NS(=O)(=O)c3ccc(F)cc3)c2O[C@H]1CN(C)Cc1ccc(-c2ccccc2)cc1 | 0 | 0 | -
C[C@@H]1CN([C@@H](C)CO)C(=O)c2cccc(NC(=O)CCCCCC(=O)Nc3ccccc3N)c2O[C@@H]1CN(C)Cc1ccccc1 | 0 | 0 | -
C[C@@H]1CN([C@H](C)CO)C(=O)Cc2cc(NC(=O)Cc3ccccc3)ccc2O[C@H]1CN(C)Cc1ccc(C(F)(F)F)cc1 | 0 | 70 | 0
C[C@H](CO)N1C[C@H](C)[C@H](CN(C)Cc2ccc(C(=O)Nc3ccccc3N)cc2)Oc2ccc(NS(=O)(=O)c3cccs3)cc2CC1=O | 0 | 64 | 0
Cc1ccc(S(=O)(=O)Nc2ccc3c(c2)C(=O)N([C@H](C)CO)C[C@H](C)[C@H](CN(C)C(=O)Nc2ccc(C(F)(F)F)cc2)OCCCC[C@@H](C)O3)cc1 | 0 | 63 | 0
C[C@@H]1CN([C@H](C)CO)C(=O)c2cc(NS(=O)(=O)c3ccc(Cl)cc3)ccc2O[C@@H](C)CCCCO[C@H]1CN(C)C(=O)Nc1ccc(C(F)(F)F)cc1 | - | - | 0
C[C@H]1CN([C@@H](C)CO)C(=O)Cc2cc(NC(=O)Nc3ccc(C(F)(F)F)cc3)ccc2O[C@H]1CN(C)Cc1ccncc1 | 0 | 68 | 0
C[C@@H]1CN([C@H](C)CO)C(=O)c2cccc(NC(=O)Nc3ccccc3)c2O[C@H]1CN(C)C(=O)Nc1ccc(C(F)(F)F)cc1 | 0 | 0 | 0
C[C@@H]1CN([C@@H](C)CO)C(=O)Cc2cc(NC(=O)NC3CCCCC3)ccc2O[C@@H]1CN(C)Cc1ccc(Oc2ccccc2)cc1 | 0 | 0 | -
C[C@@H]1CN([C@H](C)CO)C(=O)c2cccc(NC(=O)Nc3ccccc3)c2O[C@H]1CN(C)Cc1ccc(C(=O)O)cc1 | 0 | 0 | 0
C[C@@H]1CN([C@@H](C)CO)C(=O)c2cccc(NC(=O)Nc3ccc(C(F)(F)F)cc3)c2O[C@H]1CN(C)Cc1ccc2c(c1)OCO2 | 0 | 90 | -
C[C@H](CO)N1C[C@H](C)[C@H](CN(C)Cc2ccc(Cl)c(Cl)c2)Oc2ccc(NC(=O)Nc3ccc(C(F)(F)F)cc3)cc2CC1=O | 0 | 63 | -
Cc1ccc(S(=O)(=O)N(C)C[C@H]2Oc3c(NC(=O)Nc4cccc5ccccc45)cccc3C(=O)N([C@H](C)CO)C[C@H]2C)cc1 | 0 | 0 | 0
C[C@@H]1CN([C@H](C)CO)C(=O)Cc2cc(NS(=O)(=O)c3cccs3)ccc2O[C@@H]1CN(C)S(=O)(=O)c1ccc(F)cc1 | 0 | 60 | -
C[C@H](CO)N1C[C@H](C)[C@H](CN(C)S(=O)(=O)c2ccccc2)OCc2cnnn2CCCC1=O | - | 0 | -
O=C(O)CCCCCCC(=O)N/N=C/c1ccc([N+](=O)[O-])s1 | 0 | 0 | 0
O=C(CCCCCCC(=O)Nc1ccccc1O)N/N=C/c1nccs1 | 0 | 0 | 0
SMILES | INS-1E rescue | T cruzi HTS | A1 apoptosis 2
O=C(NN=C1CCCCCC1)c1ccccc1O | 0 | 0 | -
CNC[C@@H]1OCCCC[C@H](C)Oc2ccc(NC(=O)c3ccncc3)cc2C(=O)N([C@@H](C)CO)C[C@H]1C | - | - | 0
C[C@H]1CN([C@@H](C)CO)C(=O)c2cccc(NC(=O)Nc3cccc4ccccc34)c2O[C@@H]1CN(C)C(=O)Nc1ccc(F)cc1 | 0 | 0 | 0
COc1ccc(/C=N/NC(=O)CCCCCCC(=O)Nc2ccccc2O)c(O)c1 | 0 | 0 | -
C[C@H]1CN([C@@H](C)CO)C(=O)CCCn2nncc2CO[C@@H]1CN(C)S(=O)(=O)c1ccc(Oc2ccccc2)cc1 | 0 | 73 | 0
C[C@@H]1CCCCO[C@H](CN(C)Cc2ccc(Cl)c(Cl)c2)[C@@H](C)CN([C@H](C)CO)C(=O)c2cc(NS(=O)(=O)c3ccc(Cl)cc3)ccc2O1 | 0 | 64 | 0
COC(=O)CCCCCCC(=O)N/N=C/c1ccc(OCCCN(C)C)cc1 | 0 | 81.2 | -
CC(C)(C)OC(=O)N1CCC[C@H]1/C=N/NC(=O)CCCCCCC(=O)O | 0 | 0 | -
O=C(CCCCCCC(=O)N/N=C/c1ccc(Br)o1)NO | - | - | 0
Cc1noc(C)c1S(=O)(=O)Nc1ccc2c(c1)CC(=O)N([C@@H](C)CO)C[C@H](C)[C@@H](CN(C)Cc1ccc(-c3ccccc3)cc1)O2 | 0 | 66 | 0
CN(C)CCCOc1ccc(/C=N/NC(=O)c2ccc(C(=O)NO)cc2)cc1 | - | - | 0
C[C@@H]1CN([C@H](C)CO)C(=O)c2cc(NS(=O)(=O)c3ccc(F)cc3)ccc2O[C@H]1CN(C)Cc1ccc(Cl)c(Cl)c1 | 0 | 0 | -
COc1ccc(C#Cc2cnc3c(c2)C(=O)N([C@H](C)CO)C[C@H](C)[C@H](CN(C)S(=O)(=O)c2ccc(C)cc2)O3)cc1OC | - | 0 | 0
COc1ccc(S(=O)(=O)Nc2ccc3c(c2)CC(=O)N([C@H](C)CO)C[C@@H](C)[C@@H](CN(C)Cc2ccc(C(=O)Nc4ccccc4N)cc2)O3)cc1 | 0 | 0 | 0
C[C@@H]1CN([C@@H](C)CO)C(=O)c2cccc(NC(=O)Nc3ccccc3)c2O[C@H]1CN(C)S(=O)(=O)c1ccc(Cl)cc1 | 0 | 0 | -
C[C@@H]1CCCCO[C@H](CN(C)C(=O)Nc2ccc(C(F)(F)F)cc2)[C@H](C)CN([C@@H](C)CO)C(=O)c2cc(NC(=O)Nc3ccccc3)ccc2O1 | - | - | 0
C[C@H]1CN([C@@H](C)CO)C(=O)Cc2cc(NC(=O)Nc3ccc(C(F)(F)F)cc3)ccc2O[C@H]1CN(C)Cc1ccc(Cl)c(Cl)c1 | 0 | 78 | 0
Cn1cc(/C=N\NC(=O)c2ccccc2O)c2ccccc21 | 0 | 0 | -
C[C@H](CO)N1C[C@H](C)[C@@H](CN(C)Cc2ccc(-c3ccccc3)cc2)OCc2cnnn2CCCC1=O | - | 65.4 | -
COc1ccc(/C=N/NC(=O)CCCCCC(=O)Nc2ccccc2O)cc1OC | 0 | 0 | -
C[C@H](CO)N1C[C@H](C)[C@H](CN(C)Cc2ccccc2)Oc2ccc(NC(=O)Nc3ccc(C(F)(F)F)cc3)cc2CC1=O | 0 | 66 | -
O=C(O)CCCCCCC(=O)N/N=C/c1ccccc1Cl | 0 | 0 | -
C[C@@H]1CN([C@H](C)CO)C(=O)Cc2cc(NC(=O)Nc3ccc(C(F)(F)F)cc3)ccc2O[C@@H]1CN(C)Cc1ccc(-c2ccccc2)cc1 | 0 | 76 | -
Cc1ccc(S(=O)(=O)Nc2cccc3c2O[C@@H](CN(C)S(=O)(=O)c2ccc(Cl)cc2)[C@@H](C)CN([C@H](C)CO)C3=O)cc1 | 0 | 58 | -
